Measurements from ChEMBL document CHEMBL1131241, “Cyclic HIV protease inhibitors: design and synthesis of orally bioavailable, pyrazole P2/P2' cyclic ureas with improved potency” (J Med Chem, 1998).

Assays:
MT2 [1] = test: Cytotoxicity was determined by 50% reduction in the number of viable MT2 cells with HIV-1RF; assay type: functional; settings: Homo sapiens, read-out: TC50 (the source's name)
Method in brief: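 TC50 taken as concentration giving 50% fewer viable cells, with viability read by tetrazolium dye metabolism.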

[2] = biological target: Human immunodeficiency virus type 1 protease (Human immunodeficiency virus 1, UniProt Q72874); test: Inhibition of HIV protease, measured by assaying the cleavage of a fluorescent peptide substrate using HPLC
[3] = Bioavailability as maximal plasma concentration in rats after 10 mg/kg oral dose; assay type: ADME, organism-based; set-up: dose 10 mg/kg, route oral; settings: rat
MT2 [4] = test: Concentration which reduced the concentration of HIV viral RNA by 90% from the level measured in an untreated infected culture; assay type: functional; settings: Homo sapiens
Method in brief: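 MT-2 cells infected with HIV-1 RF. Uninfected cells preincubated 30 min with serial dilutions of compound in culture medium, then virus added; cultured 3 days at 37 °C, 5% CO₂. Lysed cells assayed for HIV RNA by microtiter plate hybridization. IC90 = concentration lowering viral RNA 90% versus untreated infected culture.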

[5] = Bioavailability as maximal plasma concentration in dogs after 2.5 mg/kg oral dose; assay type: ADME, organism-based, Canis lupus familiaris; set-up: dose 2.5 mg/kg, route oral; settings: dog

Row | Cmax [3] | Cmax [5] | Compound | CC50 (MT2 [1]) | Ki [2] | IC90 (MT2 [4])
1 |  |  | CCC(=O)c1cccc(CN2C(=O)N(Cc3cccc(C(=O)CC)c3)[C@H](Cc3ccccc3)[C@H](O)[C@@H](O)[C@H]2Cc2ccccc2)c1 | > 80000 nM | 0.21 nM | 142 nM
2 | 780 nM |  | O=C1N[C@H](Cc2ccccc2)[C@H](O)[C@@H](O)[C@@H](Cc2ccccc2)N1Cc1cccc(-c2cc[nH]n2)c1 | 21000 nM | 0.26 nM | 67 nM
3 |  |  | O=C1N(Cc2cccc(C(=O)C(F)(F)F)c2)[C@H](Cc2ccccc2)[C@H](O)[C@@H](O)[C@@H](Cc2ccccc2)N1Cc1cccc(C(=O)C(F)(F)F)c1 | 5400 nM | 0.037 nM | 33 nM
4 |  |  | CCC/C(=N/O)c1cccc(CN2C(=O)N(Cc3cccc(/C(CCC)=N/O)c3)[C@H](Cc3ccccc3)[C@H](O)[C@@H](O)[C@H]2Cc2ccccc2)c1 | 3700 nM | 0.031 nM | 64 nM
5 |  |  | O=C1N(Cc2cccc(-c3nc[nH]n3)c2)[C@H](Cc2ccccc2)[C@H](O)[C@@H](O)[C@@H](Cc2ccccc2)N1Cc1cccc(-c2nc[nH]n2)c1 | 53000 nM | 0.052 nM | 128 nM
6 |  |  | O=C1N(Cc2cccc(/C(=N/O)C(F)(F)F)c2)[C@H](Cc2ccccc2)[C@H](O)[C@@H](O)[C@@H](Cc2ccccc2)N1Cc1cccc(/C(=N\O)C(F)(F)F)c1 | 14000 nM | 3.9 nM | 714 nM
7 | 110 nM |  | O=C1N(Cc2cccc(CO)c2)[C@H](Cc2ccccc2)[C@H](O)[C@@H](O)[C@@H](Cc2ccccc2)N1Cc1cccc(-c2cc[nH]n2)c1 | 20000 nM | 0.16 nM | 234 nM
8 |  |  | O=C1N(Cc2cccc(-c3nnn[nH]3)c2)[C@H](Cc2ccccc2)[C@H](O)[C@@H](O)[C@@H](Cc2ccccc2)N1Cc1cccc(-c2nnn[nH]2)c1 | 78000 nM | 6.6 nM | > 70000 nM
9 |  |  | CC/C(=N/O)c1cccc(CN2C(=O)N(Cc3cccc(/C(CC)=N/O)c3)[C@H](Cc3ccccc3)[C@H](O)[C@@H](O)[C@H]2Cc2ccccc2)c1 | 5000 nM | 0.031 nM | 7 nM
10 |  |  | CC(C)(C)C(=O)c1cccc(CN2C(=O)N(Cc3cccc(C(=O)C(C)(C)C)c3)[C@H](Cc3ccccc3)[C@H](O)[C@@H](O)[C@H]2Cc2ccccc2)c1 |  | 3.6 nM | 
11 |  |  | CCCC(=O)c1cccc(CN2C(=O)N(Cc3cccc(C(=O)CCC)c3)[C@H](Cc3ccccc3)[C@H](O)[C@@H](O)[C@H]2Cc2ccccc2)c1 | > 77000 nM | 1.4 nM | 1440 nM
12 |  |  | O=C(NCCN1CCOCC1)c1cccc(CN2C(=O)N(Cc3cccc(-c4cc[nH]n4)c3)[C@H](Cc3ccccc3)[C@H](O)[C@@H](O)[C@H]2Cc2ccccc2)c1 | 43000 nM | 0.052 nM | 128 nM
13 | 300 nM |  | O=C1N(Cc2cccc(/C=N\O)c2)[C@H](Cc2ccccc2)[C@H](O)[C@@H](O)[C@@H](Cc2ccccc2)N1Cc1cccc(/C=N/O)c1 | 16000 nM | 0.01 nM | 5 nM
14 | 60 nM |  | C/C(=N/O)c1cccc(CN2C(=O)N(Cc3cccc(/C(C)=N/O)c3)[C@H](Cc3ccccc3)[C@H](O)[C@@H](O)[C@H]2Cc2ccccc2)c1 | 81000 nM | 0.018 nM | 2 nM
15 |  |  | O=C1N(Cc2cccc(-c3ncc[nH]3)c2)[C@H](Cc2ccccc2)[C@H](O)[C@@H](O)[C@@H](Cc2ccccc2)N1Cc1cccc(-c2ncc[nH]2)c1 | 78000 nM | 0.16 nM | 234 nM
16 |  |  | O=C1N(Cc2cccc(-c3c[nH]nn3)c2)[C@H](Cc2ccccc2)[C@H](O)[C@@H](O)[C@@H](Cc2ccccc2)N1Cc1cccc(-c2c[nH]nn2)c1 | 47000 nM | 0.17 nM | 94 nM
17 |  | 850 nM | Nc1cccc(CN2C(=O)N(Cc3cccc(-c4cc[nH]n4)c3)[C@H](Cc3ccccc3)[C@H](O)[C@@H](O)[C@H]2Cc2ccccc2)c1 | 6800 nM | 0.035 nM | 27 nM
18 |  |  | O=C1N(Cc2cccnc2)[C@H](Cc2ccccc2)[C@H](O)[C@@H](O)[C@@H](Cc2ccccc2)N1Cc1cccc(-c2cc[nH]n2)c1 | 6300 nM | 0.17 nM | 94 nM
19 |  |  | O=C1N(Cc2ccc(O)cc2)[C@H](Cc2ccccc2)[C@H](O)[C@@H](O)[C@@H](Cc2ccccc2)N1Cc1cccc(-c2cc[nH]n2)c1 | 4800 nM | 0.021 nM | 30 nM
20 | 320 nM |  | COC(=O)c1cccc(CN2C(=O)N(Cc3cccc(-c4cc[nH]n4)c3)[C@H](Cc3ccccc3)[C@H](O)[C@@H](O)[C@H]2Cc2ccccc2)c1 | 5700 nM | 0.14 nM | 32 nM
21 | 2250 nM |  | Nc1cccc(CN2C(=O)N(Cc3cccc(N)c3)[C@H](Cc3ccccc3)[C@H](O)[C@@H](O)[C@H]2Cc2ccccc2)c1 [MOZENAVIR] |  |  | 

Row | Compound | Cmax [3] | Cmax [5] | CC50 (MT2 [1]) | Ki [2] | IC90 (MT2 [4])
22 | CC(=O)c1cccc(CN2C(=O)N(Cc3cccc(C(C)=O)c3)[C@H](Cc3ccccc3)[C@H](O)[C@@H](O)[C@H]2Cc2ccccc2)c1 | 500 nM |  | 20000 nM | 0.06 nM | 39 nM
23 | O=C1N(Cc2cccc(-c3c[nH]cn3)c2)[C@H](Cc2ccccc2)[C@H](O)[C@@H](O)[C@@H](Cc2ccccc2)N1Cc1cccc(-c2c[nH]cn2)c1 | < 42 nM |  | 8800 nM | 0.19 nM | 84 nM
24 | O=Cc1cccc(CN2C(=O)N(Cc3cccc(C=O)c3)[C@H](Cc3ccccc3)[C@H](O)[C@@H](O)[C@H]2Cc2ccccc2)c1 | 260 nM |  | 19000 nM | 0.44 nM | 36 nM
25 | O=C1N(Cc2cccc(-c3cn[nH]c3)c2)[C@H](Cc2ccccc2)[C@H](O)[C@@H](O)[C@@H](Cc2ccccc2)N1Cc1cccc(-c2cn[nH]c2)c1 | 75 nM |  | 1400 nM | 0.62 nM | 32 nM
26 | O=C1N(Cc2cccc(-c3cc[nH]n3)c2)[C@H](Cc2ccccc2)[C@H](O)[C@@H](O)[C@@H](Cc2ccccc2)N1Cc1cccc(-c2cc[nH]n2)c1 | 68 nM |  | 4200 nM | 0.027 nM | 20 nM
